The text below walks through data of ChEMBL document CHEMBL1152541, “Staurosporine tethered peptide ligands that target cAMP-dependent protein kinase (PKA): optimization and selectivity profiling” (Bioorg Med Chem, 2009).

The structures appear in SMILES notation. *1 amine or outer side, *2 acyl side, *3 side chain or, on linkers, in order; H or OH if unused. Where a SMILES comes first, the peptide text is derived from it. Bridges are numbered along the chain shown (N, C = ends). [ ]: non-standard residue; d: D form. The star is where a group is joined. Staurosporine = CO[C@@H]1[C@H](N(C)*)C[C@H]2O[C@]1(C)n1c3ccccc3c3c4c(c5c6ccccc6n2c5c31)C(=O)NC4; Suc = O=C(CCC(=O)[*:2])[*:1]; Dap = NC[C@H](N)C(=O)O; βAla = NCCC(=O)O

Test [1] has as its target Mast/stem cell growth factor receptor Kit (Homo sapiens) (UniProt P10721). The test can be described thus: Binding affinity to human KIT at 500 nM by cell-based competition binding assay relative to control in presence of DTT. The method, boiled down: (§1)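 Competition binding screen (Ambit) across a panel of 90 kinases, scoring test ligand displacement of each kinase's binding relative to control. The screen ran under reducing conditions with 7.5 mM DTT.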

The nature of test [2]: Ratio of compound to staurosporine binding affinity to PKA in presence of DTT.
Test [3] concerns the target Mitogen-activated protein kinase kinase kinase 9 (Homo sapiens) (UniProt P80192). The test can be described thus: Binding affinity to human MLK1 at 500 nM by cell-based competition binding assay relative to control in presence of DTT.
In test [4] the target is ALK tyrosine kinase receptor (Homo sapiens) (UniProt Q9UM73). The test is described as follows: Binding affinity to human ALK at 500 nM by cell-based competition binding assay relative to control in presence of DTT. A digest of the protocol:
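Kinase binding profiling ran on a commercial (Ambit) competitive binding screen against a panel of 90 kinases. The screen used reducing conditions with 7.5 mM DTT. To withstand the DTT, the bivalent ligand was tested as its amide isostere, with the disulfide replaced. A staurosporine derivative carrying a 3 β-alanine linker was run as the reference compound.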

The target of test [5] is T1, NUAK family SNF1-like kinase 2 (Homo sapiens) (UniProt Q9H093).
T1 sequence (whole entry): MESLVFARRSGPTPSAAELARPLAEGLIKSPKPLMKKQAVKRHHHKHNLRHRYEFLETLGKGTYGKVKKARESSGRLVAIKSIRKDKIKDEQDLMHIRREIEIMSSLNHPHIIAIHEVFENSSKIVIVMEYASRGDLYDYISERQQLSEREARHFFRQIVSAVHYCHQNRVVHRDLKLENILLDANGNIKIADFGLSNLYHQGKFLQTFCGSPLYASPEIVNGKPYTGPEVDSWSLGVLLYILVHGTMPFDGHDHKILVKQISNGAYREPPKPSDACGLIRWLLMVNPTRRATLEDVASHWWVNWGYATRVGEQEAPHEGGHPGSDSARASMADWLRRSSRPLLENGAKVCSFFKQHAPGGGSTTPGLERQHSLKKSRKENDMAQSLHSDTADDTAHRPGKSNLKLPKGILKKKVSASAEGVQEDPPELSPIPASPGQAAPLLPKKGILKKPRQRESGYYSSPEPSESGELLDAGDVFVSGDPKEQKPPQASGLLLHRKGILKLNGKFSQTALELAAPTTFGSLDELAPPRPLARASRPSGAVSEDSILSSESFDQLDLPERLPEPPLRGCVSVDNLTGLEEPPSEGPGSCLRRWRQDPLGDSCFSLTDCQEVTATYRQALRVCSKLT
The test is described as follows: Binding affinity to human SNARK at 500 nM by cell-based competition binding assay relative to control in presence of DTT.

In test [6] the target is Serine/threonine-protein kinase 32C (Homo sapiens) (UniProt Q86UX6). The test can be described thus: Binding affinity to human YANK3 at 500 nM by cell-based competition binding assay relative to control in presence of DTT.
Serine/threonine-protein kinase 32C (Homo sapiens), sequence (Q86UX6 whole entry): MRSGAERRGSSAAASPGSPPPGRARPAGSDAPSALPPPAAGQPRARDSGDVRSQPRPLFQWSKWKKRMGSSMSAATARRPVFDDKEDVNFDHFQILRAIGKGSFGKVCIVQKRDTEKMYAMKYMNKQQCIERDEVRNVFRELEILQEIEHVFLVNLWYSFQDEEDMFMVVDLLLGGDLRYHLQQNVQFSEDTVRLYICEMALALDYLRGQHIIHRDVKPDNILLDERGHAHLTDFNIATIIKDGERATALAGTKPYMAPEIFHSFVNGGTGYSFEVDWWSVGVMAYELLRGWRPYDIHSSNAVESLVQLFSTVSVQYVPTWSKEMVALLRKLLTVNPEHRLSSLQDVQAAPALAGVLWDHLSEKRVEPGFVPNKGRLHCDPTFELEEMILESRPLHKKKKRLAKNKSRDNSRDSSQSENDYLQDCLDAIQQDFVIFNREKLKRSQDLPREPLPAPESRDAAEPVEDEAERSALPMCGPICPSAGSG
The target of test [7] is cAMP-dependent protein kinase catalytic subunit alpha (Homo sapiens) (UniProt P17612). The test is described as follows: Binding affinity to human PKACalpha at 500 nM by cell-based competition binding assay relative to control in presence of DTT.
Test [8] concerns the target T2, Aurora kinase A (Homo sapiens) (UniProt O14965).
T2 sequence (whole entry): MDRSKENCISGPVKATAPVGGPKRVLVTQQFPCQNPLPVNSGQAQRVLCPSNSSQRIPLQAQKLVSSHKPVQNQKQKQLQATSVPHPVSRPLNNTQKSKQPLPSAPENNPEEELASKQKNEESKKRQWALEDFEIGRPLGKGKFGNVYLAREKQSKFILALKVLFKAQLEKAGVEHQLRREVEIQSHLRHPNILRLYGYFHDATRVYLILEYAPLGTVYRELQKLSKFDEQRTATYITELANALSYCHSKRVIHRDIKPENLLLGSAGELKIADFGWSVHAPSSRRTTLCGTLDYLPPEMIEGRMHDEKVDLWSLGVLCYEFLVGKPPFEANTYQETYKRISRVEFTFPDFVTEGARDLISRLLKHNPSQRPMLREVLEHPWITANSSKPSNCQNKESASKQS
The test can be described thus: Binding affinity to human aurora kinase A at 200 nM by cell-based competition binding assay relative to control in presence of DTT.

Test [9] addresses Non-receptor tyrosine-protein kinase TYK2 (Homo sapiens) (UniProt P29597). The test is described as follows: Binding affinity to human TYK2 kinase domain 2 at 200 nM by cell-based competition binding assay relative to control in presence of DTT.
Test [10] addresses Insulin-like growth factor 1 receptor (Homo sapiens) (UniProt P08069). The test is described as follows: Binding affinity to human IGF1R at 50 nM by cell-based competition binding assay relative to control in presence of DTT. A digest of the protocol: as §1
Test [11] has as its target MAP kinase-activated protein kinase 2 (Homo sapiens) (UniProt P49137). The test is described as follows: Binding affinity to human MAPKAPK2 at 50 nM by cell-based competition binding assay relative to control in presence of DTT. The method, boiled down:
as §1

The target of test [12] is Mitogen-activated protein kinase 10 (Homo sapiens) (UniProt P53779). The test is described as follows: Binding affinity to human JNK3 at 50 nM by cell-based competition binding assay relative to control in presence of DTT. The method, boiled down: as §1
Mitogen-activated protein kinase 10 (Homo sapiens), sequence (P53779 whole entry): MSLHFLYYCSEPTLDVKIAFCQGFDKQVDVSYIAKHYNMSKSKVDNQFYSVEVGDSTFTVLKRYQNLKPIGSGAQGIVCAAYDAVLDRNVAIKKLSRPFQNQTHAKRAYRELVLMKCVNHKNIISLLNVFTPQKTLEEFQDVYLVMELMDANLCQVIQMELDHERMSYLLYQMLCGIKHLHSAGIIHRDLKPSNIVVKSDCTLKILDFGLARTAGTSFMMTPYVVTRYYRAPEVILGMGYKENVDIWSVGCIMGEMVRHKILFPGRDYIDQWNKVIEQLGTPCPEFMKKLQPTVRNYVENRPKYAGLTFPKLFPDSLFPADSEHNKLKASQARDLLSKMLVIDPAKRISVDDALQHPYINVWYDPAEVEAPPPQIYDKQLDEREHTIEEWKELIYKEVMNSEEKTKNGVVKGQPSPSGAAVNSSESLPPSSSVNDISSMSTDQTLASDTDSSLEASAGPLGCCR
The target in test [13] is T3, Tyrosine-protein kinase ZAP-70 (Homo sapiens) (UniProt P43403).
T3 sequence (whole entry): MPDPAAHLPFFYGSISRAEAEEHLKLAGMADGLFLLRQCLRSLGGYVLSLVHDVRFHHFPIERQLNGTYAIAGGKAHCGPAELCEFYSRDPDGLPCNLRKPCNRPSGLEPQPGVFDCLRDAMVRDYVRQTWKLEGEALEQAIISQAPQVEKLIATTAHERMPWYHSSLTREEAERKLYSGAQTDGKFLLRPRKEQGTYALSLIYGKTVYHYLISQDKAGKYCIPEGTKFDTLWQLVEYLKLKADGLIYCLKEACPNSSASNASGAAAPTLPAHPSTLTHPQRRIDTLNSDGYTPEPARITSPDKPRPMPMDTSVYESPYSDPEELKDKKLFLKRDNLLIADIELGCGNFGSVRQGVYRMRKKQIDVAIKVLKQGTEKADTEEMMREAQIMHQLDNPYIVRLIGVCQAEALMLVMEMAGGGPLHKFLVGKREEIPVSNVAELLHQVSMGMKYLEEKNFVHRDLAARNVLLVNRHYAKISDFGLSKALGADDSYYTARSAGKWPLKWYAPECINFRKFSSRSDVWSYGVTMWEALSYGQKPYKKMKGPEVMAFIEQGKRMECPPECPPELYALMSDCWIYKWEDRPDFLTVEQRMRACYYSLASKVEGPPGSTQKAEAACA
The test can be described thus: Binding affinity to human ZAP70 at 50 nM by cell-based competition binding assay relative to control in presence of DTT.

ALK tyrosine kinase receptor (Homo sapiens), sequence (Q9UM73 19-1620 limits assumed): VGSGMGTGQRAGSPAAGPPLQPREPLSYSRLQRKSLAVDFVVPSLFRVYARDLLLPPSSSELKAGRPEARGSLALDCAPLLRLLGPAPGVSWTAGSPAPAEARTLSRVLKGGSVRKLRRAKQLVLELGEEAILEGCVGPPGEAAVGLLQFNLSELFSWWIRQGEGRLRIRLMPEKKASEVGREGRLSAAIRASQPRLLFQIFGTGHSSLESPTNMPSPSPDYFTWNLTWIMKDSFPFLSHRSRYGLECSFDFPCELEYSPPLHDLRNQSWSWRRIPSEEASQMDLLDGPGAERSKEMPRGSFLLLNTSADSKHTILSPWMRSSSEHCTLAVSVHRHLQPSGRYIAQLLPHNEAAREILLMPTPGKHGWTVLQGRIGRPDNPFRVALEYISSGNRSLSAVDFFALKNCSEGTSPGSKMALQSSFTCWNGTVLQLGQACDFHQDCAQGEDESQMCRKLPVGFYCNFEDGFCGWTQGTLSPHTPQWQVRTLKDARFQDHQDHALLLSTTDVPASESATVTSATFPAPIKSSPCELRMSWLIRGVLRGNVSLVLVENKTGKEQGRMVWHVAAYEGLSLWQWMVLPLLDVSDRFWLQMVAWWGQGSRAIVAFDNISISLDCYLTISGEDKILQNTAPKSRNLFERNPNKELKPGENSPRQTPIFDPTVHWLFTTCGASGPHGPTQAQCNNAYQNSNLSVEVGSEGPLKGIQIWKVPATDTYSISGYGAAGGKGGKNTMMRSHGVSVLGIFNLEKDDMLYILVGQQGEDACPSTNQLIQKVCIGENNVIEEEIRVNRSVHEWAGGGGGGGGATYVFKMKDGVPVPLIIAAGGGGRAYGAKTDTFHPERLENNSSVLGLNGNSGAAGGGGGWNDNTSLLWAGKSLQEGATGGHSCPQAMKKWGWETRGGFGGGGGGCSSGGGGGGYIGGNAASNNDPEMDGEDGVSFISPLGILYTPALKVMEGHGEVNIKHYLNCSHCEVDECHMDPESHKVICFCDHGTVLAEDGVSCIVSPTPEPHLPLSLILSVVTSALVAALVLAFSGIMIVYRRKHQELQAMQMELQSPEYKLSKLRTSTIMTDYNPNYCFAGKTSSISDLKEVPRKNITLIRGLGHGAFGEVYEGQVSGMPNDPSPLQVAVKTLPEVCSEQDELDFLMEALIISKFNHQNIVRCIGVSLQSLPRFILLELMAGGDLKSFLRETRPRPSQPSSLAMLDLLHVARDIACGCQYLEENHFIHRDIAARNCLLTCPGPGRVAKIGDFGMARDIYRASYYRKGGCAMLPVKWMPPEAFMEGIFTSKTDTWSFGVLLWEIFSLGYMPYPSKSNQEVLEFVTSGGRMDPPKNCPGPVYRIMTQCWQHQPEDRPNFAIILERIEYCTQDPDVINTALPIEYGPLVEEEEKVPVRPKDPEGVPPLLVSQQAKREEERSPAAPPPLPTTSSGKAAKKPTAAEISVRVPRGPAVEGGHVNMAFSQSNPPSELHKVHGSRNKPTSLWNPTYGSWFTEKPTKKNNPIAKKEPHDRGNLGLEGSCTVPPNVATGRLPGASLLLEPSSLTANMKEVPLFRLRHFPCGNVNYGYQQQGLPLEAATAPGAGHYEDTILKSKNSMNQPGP
Mitogen-activated protein kinase kinase kinase 9 (Homo sapiens), sequence (P80192 whole entry, looked up): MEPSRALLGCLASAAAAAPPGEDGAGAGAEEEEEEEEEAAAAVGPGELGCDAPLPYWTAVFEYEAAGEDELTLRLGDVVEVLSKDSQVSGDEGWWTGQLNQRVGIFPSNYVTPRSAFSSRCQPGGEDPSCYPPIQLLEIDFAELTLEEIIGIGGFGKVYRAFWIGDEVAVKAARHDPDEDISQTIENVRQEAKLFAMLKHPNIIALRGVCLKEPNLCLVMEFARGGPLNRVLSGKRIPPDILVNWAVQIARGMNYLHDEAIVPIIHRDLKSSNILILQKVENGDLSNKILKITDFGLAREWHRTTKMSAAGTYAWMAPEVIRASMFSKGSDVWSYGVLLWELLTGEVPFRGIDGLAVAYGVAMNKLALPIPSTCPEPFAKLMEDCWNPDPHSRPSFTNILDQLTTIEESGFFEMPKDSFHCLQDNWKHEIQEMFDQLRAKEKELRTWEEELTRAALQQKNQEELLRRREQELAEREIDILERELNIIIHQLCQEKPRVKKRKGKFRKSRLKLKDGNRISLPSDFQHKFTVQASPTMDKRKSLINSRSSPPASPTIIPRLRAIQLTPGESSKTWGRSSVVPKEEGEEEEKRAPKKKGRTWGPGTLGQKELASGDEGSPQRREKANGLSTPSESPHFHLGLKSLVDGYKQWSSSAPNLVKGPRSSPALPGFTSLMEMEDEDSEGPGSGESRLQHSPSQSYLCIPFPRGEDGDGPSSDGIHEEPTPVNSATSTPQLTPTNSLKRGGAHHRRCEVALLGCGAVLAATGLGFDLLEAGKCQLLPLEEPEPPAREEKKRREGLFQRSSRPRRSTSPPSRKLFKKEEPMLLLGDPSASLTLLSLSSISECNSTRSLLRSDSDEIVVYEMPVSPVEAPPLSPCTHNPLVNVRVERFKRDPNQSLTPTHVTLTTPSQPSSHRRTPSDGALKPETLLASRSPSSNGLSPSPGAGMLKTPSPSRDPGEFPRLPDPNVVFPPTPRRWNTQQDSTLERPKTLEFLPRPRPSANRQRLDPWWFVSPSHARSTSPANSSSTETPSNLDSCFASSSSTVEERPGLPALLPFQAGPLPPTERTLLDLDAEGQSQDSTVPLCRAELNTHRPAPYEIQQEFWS
Insulin-like growth factor 1 receptor (Homo sapiens), sequence (P08069 31-736 limits assumed): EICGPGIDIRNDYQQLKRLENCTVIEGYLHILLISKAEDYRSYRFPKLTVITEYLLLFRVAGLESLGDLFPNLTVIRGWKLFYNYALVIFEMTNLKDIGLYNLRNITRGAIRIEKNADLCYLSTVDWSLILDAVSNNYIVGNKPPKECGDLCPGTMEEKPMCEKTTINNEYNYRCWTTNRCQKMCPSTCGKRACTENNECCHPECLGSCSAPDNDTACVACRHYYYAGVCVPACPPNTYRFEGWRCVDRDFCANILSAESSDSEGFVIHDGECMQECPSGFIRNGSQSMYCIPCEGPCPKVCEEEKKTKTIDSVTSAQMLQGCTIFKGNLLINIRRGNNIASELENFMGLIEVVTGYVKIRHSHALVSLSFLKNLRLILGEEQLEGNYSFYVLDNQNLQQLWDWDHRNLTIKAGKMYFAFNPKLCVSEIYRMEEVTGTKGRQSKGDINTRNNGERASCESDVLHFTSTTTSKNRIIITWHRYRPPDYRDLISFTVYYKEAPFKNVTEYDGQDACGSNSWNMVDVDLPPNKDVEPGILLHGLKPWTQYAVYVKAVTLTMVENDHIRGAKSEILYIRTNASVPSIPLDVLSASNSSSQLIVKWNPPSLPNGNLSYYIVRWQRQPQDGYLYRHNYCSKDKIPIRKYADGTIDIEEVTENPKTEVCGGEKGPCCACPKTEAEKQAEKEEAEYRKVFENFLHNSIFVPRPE
Insulin-like growth factor 1 receptor (Homo sapiens), sequence (P08069 741-1367 limits assumed): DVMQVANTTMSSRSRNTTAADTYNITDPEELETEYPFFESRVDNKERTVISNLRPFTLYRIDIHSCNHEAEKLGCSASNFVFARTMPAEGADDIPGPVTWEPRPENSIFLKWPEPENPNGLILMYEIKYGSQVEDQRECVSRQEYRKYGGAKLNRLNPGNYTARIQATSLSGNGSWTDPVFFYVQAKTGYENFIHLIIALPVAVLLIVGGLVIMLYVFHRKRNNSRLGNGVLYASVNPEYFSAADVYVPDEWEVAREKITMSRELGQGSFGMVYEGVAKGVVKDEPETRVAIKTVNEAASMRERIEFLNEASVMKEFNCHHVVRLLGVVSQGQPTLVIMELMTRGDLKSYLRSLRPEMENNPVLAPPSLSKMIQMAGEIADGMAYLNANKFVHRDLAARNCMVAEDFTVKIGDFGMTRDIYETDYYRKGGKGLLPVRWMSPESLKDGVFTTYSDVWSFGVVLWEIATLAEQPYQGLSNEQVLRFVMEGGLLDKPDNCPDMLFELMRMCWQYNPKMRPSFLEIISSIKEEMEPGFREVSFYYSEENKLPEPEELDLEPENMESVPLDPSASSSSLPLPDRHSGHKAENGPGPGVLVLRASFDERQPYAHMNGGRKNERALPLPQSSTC

On to `CO[C@@H]1[C@H](N(C)C(=O)CCC(=O)NCCC(=O)NCCC(=O)NCCC(N)=O)C[C@H]2O[C@]1(C)n1c3ccccc3c3c4c(c5c6ccccc6n2c5c31)C(=O)NC4`, for which the Activity was found to be 7.4% in test [1]; 0.55% in [3]; 5.2% in test [4]; 3.2% in [5]; 100% in test [6]; 52% in test [7]. Further, the Selectivity ratio in test [2] was 14.

`CO[C@@H]1[C@H](N(C)C(=O)CCC(=O)NCCC(=O)NCCC(=O)NCCC(=O)NCCC(=O)NCCC(=O)NCCC(=O)NCCC(=O)N[C@H]2CSSC[C@@H](C(=O)NCC(N)=O)NC(=O)CNC(=O)[C@H](Cc3ccccc3)NC(=O)[C@H](C(C)C)NC(=O)[C@H](CCCNC(=N)N)NC(=O)[C@H](Cc3ccccc3)NC(=O)[C@H](C(C)C)NC2=O)C[C@H]2O[C@]1(C)n1c3ccccc3c3c4c(c5c6ccccc6n2c5c31)C(=O)NC4` ({Staurosporine-Suc-βAla-βAla-βAla-βAla-βAla-βAla-βAla}-CVFRVFGCG-NH2; disulfide 1-8): the figures for the Activity in test [8] and in [9] were 19% and 62%, respectively.

As to `CO[C@@H]1[C@H](N(C)C(=O)CCC(=O)NCCC(=O)NCCC(=O)NCCC(=O)NCCC(=O)NCCC(=O)NCCC(=O)NCCC(=O)N[C@H]2CNC(=O)C[C@@H](C(N)=O)NC(=O)CNC(=O)[C@H](Cc3ccccc3)NC(=O)[C@H](C(C)C)NC(=O)[C@H](CCCNC(=N)N)NC(=O)[C@H](Cc3ccccc3)NC(=O)[C@H](C(C)C)NC2=O)C[C@H]2O[C@]1(C)n1c3ccccc3c3c4c(c5c6ccccc6n2c5c31)C(=O)NC4` ({Staurosporine-Suc-βAla-βAla-βAla-βAla-βAla-βAla-βAla}-[Dap]VFRVFGD-NH2; lactam 1-8), the Activity was 100% in test [10], 100% in [11], 85% in [12] and 57% in test [13].
